Apaf1 activ: activators of human Apaf-1 apoptosome, primary screen, biochemical, DEVD-Rh110 fluorescence, uHTS | Apaf-1 apoptosome caspase-3 activation; stronger effect = lower value | activity change, negative = activation, % at 20 µM | actives 0.31% (n = 330,000) | AID 489031, 2010;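 active = activity change at or below -40% at 20 µM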
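Material: biochemical Apaf-1 apoptosome reconstitution; Medium: 20 mM HEPES buffer, pH 7.5, containing CHAPS and BSA; Reagent: dATP, cytochrome c, and (Z-DEVD)2-Rh110 caspase-3 substrate; Times: 30 min preincubation, 50 min reaction, room temperature; Signal: Rh110 fluorescence, excitation 480 nm, emission 540 nm; Measure: Caspase-3 activity via Apaf-1.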
Rh110 interf act: Rh110 fluorescence interference by putative Apaf-1 activators, confirmation, artefact control for Apaf-1 activator project, biochemical, 20 µM | shares compounds with Apaf1 activ | 980 tested, under 10 active | fluorescence interference (activity change), % at 20 µM, hits read low | quenched caspase reaction, Ex480/Em540;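 active = mean activity change at or below -40% when tested at 20 µM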
Apaf-1 act conf2: Apaf-1 activators, single-dose retest, confirmation, biochemical, fluorescence, DEVD-Rh110, 20 µM; shares compounds with Apaf1 activ; actives 5% (n = 980); activity change, negative = activation, % at 20 µM; reconstituted apoptosome caspase-3 activity; stronger effect = lower value;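 active = mean activity change at or below -40%, meaning activation of 40% or more, at 20 µM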
The depositor's hits bear a star. A selection follows.

How did CC(=C/c1ccco1)/C=N/NC(=O)CSc1nnc(SCc2ccc(C)cc2)s1 do in these assays?
Apaf1 activ: -90*; Rh110 interf act: 6; Apaf-1 act conf2: 34

How did COc1ccc(/C=N/NC(=O)CNC(=O)/C=C/c2ccco2)cc1OC do in these assays?
Apaf1 activ: -408*; Rh110 interf act: -8; Apaf-1 act conf2: 5

How did O=C(Nc1ccc(N2CCCC2)cc1)C(Cl)c1ccccc1 (stereo unspecified) do in these assays?
Apaf1 activ: 65

How did COC(=O)CCC(=O)OC1(C)C(=O)C=C2C=C(C3CC3)N(CCc3ccccn3)C=C2C1=O (stereo unspecified) do in these assays?
Apaf1 activ: 53

What do the screens show for `CCN(CC)CCn1c2c(c(SCC(=O)Nc3nccs3)nc1=O)CCCC2`?
Apaf1 activ: -50*; Rh110 interf act: -4; Apaf-1 act conf2: 10

How did CC(C)C(C(=O)O)N1C(=O)/C(=C/C=C/c2ccco2)SC1=S (stereo unspecified) do in these assays?
Apaf1 activ: 46

What do the screens show for `CC(C)[C@H](N)C(=O)OCCOCn1cnc2c(=O)[nH]c(N)nc21`?
Apaf1 activ: -7

Results for CC1=NN(c2ccccc2)C(=O)/C1=C\N(O)c1ccccc1 ?
Apaf1 activ: 71

Results for COc1ccccc1NC(=O)C1=C(C)Nc2nnnn2C1c1cccc(C)c1 (stereo unspecified) ?
Apaf1 activ: -71*; Rh110 interf act: 6; Apaf-1 act conf2: 14

How did COc1cc([N+](=O)[O-])c2ncsc2c1 do in these assays?
Apaf1 activ: -59*; Rh110 interf act: -1; Apaf-1 act conf2: 8

What do the screens show for `Cc1nc(SCc2ccccc2)c2oc3ccccc3c2n1`?
Apaf1 activ: -159*; Rh110 interf act: 16; Apaf-1 act conf2: 13

How did COc1ccc2nc3ccccc3nc2c1N do in these assays?
Apaf1 activ: 92

How did CCC(C)Sc1ccc(-c2nc3ccc(C)cn3c2NC2CCCCC2)cc1 (stereo unspecified) do in these assays?
Apaf1 activ: 41

What do the screens show for `CC(=O)Nc1ccc2nc3ccccc3nc2c1`?
Apaf1 activ: 50

What do the screens show for `CCn1c2ccccc2c2nnc(SCC(=O)c3c(N)n(C)c(=O)n(C)c3=O)nc21`?
Apaf1 activ: 54

Results for CCN(CC(=O)Nc1ccc2c(c1)OCCO2)C(=O)/C=C/c1ccc(OC)cc1OC ?
Apaf1 activ: 64

Results for Cc1c(C)n(CC(O)CN2CCN(C)CC2)c2ccccc12 (stereo unspecified) ?
Apaf1 activ: -67*; Rh110 interf act: 8; Apaf-1 act conf2: 18

Results for CN1CCN(c2ccc(S(=O)(=O)N3CCCCC3)cc2NC(=O)c2ccc3ccccc3c2)CC1 ?
Apaf1 activ: -155*; Rh110 interf act: 4; Apaf-1 act conf2: 8

Results for CC1CCN(CCc2nc3cc(NC(=O)COc4ccccc4)ccc3n2C)CC1 ?
Apaf1 activ: 52

Results for Cc1ccc(S(=O)(=O)NC(=O)Nc2ccc(N(C)C)cc2)cc1 ?
Apaf1 activ: 57

How did COc1ccc(Cl)cc1NC(=O)C(C)N1CCN(C/C=C/c2ccccc2)CC1 (stereo unspecified) do in these assays?
Apaf1 activ: 43

What do the screens show for `Cc1ccc(N(CC(N)=O)C2SC(=O)N(C)C2=O)cc1` (stereo unspecified)?
Apaf1 activ: -488*; Rh110 interf act: 8; Apaf-1 act conf2: 12

How did COc1ccc(C(CNC(=O)c2cccn2C)N2CCOCC2)cc1 (stereo unspecified) do in these assays?
Apaf1 activ: 47

What do the screens show for `CC(C)N(C(=O)[C@H]1C[C@H](CC(=O)NCCC2=CCCCC2)C(=O)N2CCc3c([nH]c4ccc(Cl)cc34)[C@]12C)C(C)C`?
Apaf1 activ: 44

Results for CC(C)c1ccc2[nH]c(O)c(N=NC(=O)c3ccc(CSc4nncn4C)cc3)c2c1 ?
Apaf1 activ: -74*; Rh110 interf act: 2; Apaf-1 act conf2: 10

How did CN(CC(=O)Nc1ccc2c(c1)OCCO2)S(=O)(=O)c1cccc2cccnc12 do in these assays?
Apaf1 activ: -115*; Rh110 interf act: 13; Apaf-1 act conf2: 13

What do the screens show for `COC(=O)CCC(=O)OC1(C)C(=O)C2=CN(CCN3CCOCC3)C(c3ccc(OC)cc3)=CC2=C(Br)C1=O` (stereo unspecified)?
Apaf1 activ: 86

How did CCOc1ccc(CCNC(=O)c2ccc3c(=O)[nH]c4c(C(=O)NC(C)C)sc(=S)n4c3c2)cc1 do in these assays?
Apaf1 activ: -515*; Rh110 interf act: -8; Apaf-1 act conf2: 16

What do the screens show for `CCN1CCN(Cc2ccc(NC(=O)c3cc(NC(=O)c4cc5cccc(OC)c5o4)cc(OC)c3)cc2C(F)(F)F)CC1`?
Apaf1 activ: 63

What do the screens show for `CN(C)S(=O)(=O)c1cccc(NC(=O)COC(=O)/C=C/c2ccco2)c1`?
Apaf1 activ: 95

How did COc1ccc(OC)c2c1cc(C(=O)N[C@H](C(=O)N1CCC[C@H]1C(=O)O)C(C)C)n2C do in these assays?
Apaf1 activ: 52

How did CCN(CC)CCN(C(=O)c1ccc2c(c1)CCCC2)c1nc2ccc(C)cc2s1 do in these assays?
Apaf1 activ: 51

Results for CC(C)c1ccc(S(=O)(=O)/N=C2/C=CC(=O)c3ccccc32)cc1 ?
Apaf1 activ: 72

Results for COC(=O)C1=C(C)N(Cc2ccccc2)C(=NCCc2c[nH]c3ccccc23)N[C@H]1c1ccccc1 ?
Apaf1 activ: 69

What do the screens show for `OCCCCNc1cccc2ccccc12`?
Apaf1 activ: 81

How did CSc1ccc(/C=N/NC(=O)CNc2cccc3ccccc23)cc1 do in these assays?
Apaf1 activ: 86

How did CN(C)CCCN(C(=O)CCc1ccccc1)c1nc2ccc(Cl)cc2s1 do in these assays?
Apaf1 activ: 44

What do the screens show for `CC(CS(=O)(=O)c1ccc2c(c1)NC(=O)CS2)C(=O)NCc1ccccc1Cl` (stereo unspecified)?
Apaf1 activ: -158*

Results for O=C1C2=C(c3ccccc31)[N+](=O)C1CCCCC1N2[O-] (stereo unspecified) ?
Apaf1 activ: 54

Results for NNc1nc2c(Cl)c(Cl)ccc2s1 ?
Apaf1 activ: -59*; Rh110 interf act: 0; Apaf-1 act conf2: 10

How did CCCCn1c(NC(=O)c2ccc(F)cc2)c(C#N)c2nc3ccccc3nc21 do in these assays?
Apaf1 activ: 95

How did Cc1ccc(C)c2[nH]c(=O)c(C(c3nnnn3Cc3ccccc3)N3CCc4ccccc4C3)cc12 (stereo unspecified) do in these assays?
Apaf1 activ: 67

What do the screens show for `Cc1c(C)n(CCC(=O)O)c2ccccc12`?
Apaf1 activ: -70*; Rh110 interf act: -3; Apaf-1 act conf2: 10
